Columns and labels:
[1] = AUC in Sprague-Dawley rat at 50 mg/kg, po; type: ADME, organism-based; parameters: dose 50 mg/kg, route oral; conditions: plasma
Outline: (§1)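 Three female BALB/c mice (lines for mice, 8–10 weeks) or three female Sprague-Dawley rats (10–12 weeks) per group; 50 mg/kg oral gavage in 3% EtOH-7% Tween 80-90% normal saline. Plasma sampled at set times (tail bleed in mice, saphenous vein in rats), extracted with acetonitrile plus internal standard, quantified by LC/MS; AUC as mean of three animals.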

[2] = Metabolic stability in rat liver microsomes; type: ADME, Microsome
Outline: (§2)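 Pooled female liver microsomes at 0.5 mg/ml in 0.1 M potassium phosphate pH 7.4, 3 mM MgCl2, 1 mM EDTA, with NADPH regenerating system (1 mM NADP+, 5 mM glucose-6-phosphate, 1 U/ml G6PDH). Preincubated 10 min at 37°C, then compound added to 1 μM final. Time points quenched with 3 volumes acetonitrile plus internal standard; parent quantified by LC/MS; half-life reported.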

[3] = Inhibition of Plasmodium falciparum protein farnesyltransferase by SPA method
[4] = AUC in BALB/c mouse at 50 mg/kg, po; type: ADME, organism-based; parameters: dose 50 mg/kg, route oral; conditions: plasma; outline: as §1
[5] = Elimination half life in BALB/c mouse at 50 mg/kg, po; type: ADME, organism-based; parameters: dose 50 mg/kg, route oral; conditions: in vivo, read-out: beta t1/2
Outline: (§3)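 50 mg/kg by oral gavage in 3% EtOH-7% Tween 80-90% normal saline to groups of three females (BALB/c mice, 8–10 weeks, tail bleed; Sprague-Dawley rats, 10–12 weeks, saphenous vein). Plasma extracted with acetonitrile/internal standard, LC/MS; means of three animals. Oral elimination half-life depends on absorption rate as well as elimination.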

[6] = Cmax in BALB/c mouse at 50 mg/kg, po; type: ADME, organism-based; parameters: dose 50 mg/kg, route oral; conditions: in vivo; outline: as §3
[7] = Metabolic stability in mouse liver microsomes; type: ADME, Microsome; outline: as §2
[8] = Elimination half life in Sprague-Dawley rat at 50 mg/kg, po; type: ADME, organism-based; parameters: dose 50 mg/kg, route oral; conditions: in vivo, read-out: beta t1/2; outline: as §3
[9] = system: Plasmodium falciparum; assay: Antiplasmodial activity against Plasmodium falciparum by [3H]hypoxanthine uptake; type: functional; conditions: read-out: ED50 (the source's name)
Outline: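 Asynchronous P. falciparum (3D7 or K1) in RPMI 1640 with 20% heat-inactivated human A+ plasma, 0.5% parasitemia and 0.5% hematocrit; compound serially diluted, top final 5 μM, 48 h at 37°C under 5% CO2/5% O2/90% N2, then [8-3H]hypoxanthine 0.3 μCi added for 24 h.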

[10] = system: Plasmodium falciparum; assay: Antiplasmodial activity against chloroquine-resistant Plasmodium falciparum K1 by [3H]hypoxanthine uptake; type: functional; conditions: read-out: ED50 (the source's name)
Outline: (§4)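 Asynchronous cultures at 0.5% parasitemia and 0.5% hematocrit in RPMI 1640 with 20% heat-inactivated human A+ plasma, exposed to serially diluted inhibitor (top final 5 μM, from DMSO stock) under 5% CO2/5% O2/90% N2 at 37°C for 48 h. [3H]hypoxanthine was then added for 24 h and harvested counts were background-subtracted against DMSO-only controls. ED50 came from linear regression, as the mean of duplicates.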

[11] = Cmax in Sprague-Dawley rat at 50 mg/kg, po; type: ADME, organism-based; parameters: dose 50 mg/kg, route oral; conditions: in vivo; outline: as §3
[12] = system: Plasmodium falciparum; assay: Antiplasmodial activity against chloroquine-sensitive Plasmodium falciparum 3D7 by [3H]hypoxanthine uptake; type: functional; conditions: read-out: ED50 (the source's name); outline: as §4
[13] = Permeability from apical to basolateral side in human Caco-2 cells; type: ADME, cell-based; conditions: read-out: permeability
[14] = system: Mus musculus; assay: Toxicity in BALB/c mouse at 50 mg/kg, po; type: organism-based; parameters: dose 50 mg/kg, route oral; conditions: in vivo
[15] = Permeability from basolateral to apical side in human Caco-2 cells; type: ADME, cell-based; conditions: read-out: permeability
Outline: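 Caco-2 clone TC7 grown on laminin-coated porous inserts and used 19-21 days after seeding; integrity checked by TEER and [3H]mannitol flux. Monolayers equilibrated 30 min at 37°C in HBSS/5 mM HEPES pH 7.4. Compound at 50 μM final added to basolateral donor side. Apical receiver sampled at 60 min, 37°C with shaking; LC/MS; Papp calculated from 60-min concentrations.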

[16] = system: Mus musculus; assay: Plasma concentration in BALB/c mouse at 50 mg/kg, po; type: ADME, organism-based; parameters: dose 50 mg/kg, route oral; conditions: in vivo
Outline: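 Female BALB/c mice, 8-10 weeks, three per group. Single 50 mg/kg oral gavage in 3% EtOH-7% Tween 80-90% normal saline. Plasma collected by tail bleed at set times, frozen at −20°C, acetonitrile-extracted with internal standard, quantified by LC/MS.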

[17] = system: Rattus norvegicus; assay: Toxicity in Sprague-Dawley rat at 50 mg/kg, po; type: organism-based; parameters: dose 50 mg/kg, route oral; conditions: in vivo
Outline: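 Female Sprague-Dawley rats, 10-12 weeks, three per group. 50 mg/kg oral gavage in 3% EtOH-7% Tween 80-90% normal saline. Saphenous vein plasma sampled over time, and animals observed for adverse reactions.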

[18] = Drug metabolism in bile duct cannulated Sprague-Dawley rat assessed as radioactive drug recovery in feces at 35 mg/kg, po after 18 hrs; type: ADME, organism-based; parameters: dose 35 mg/kg, route oral; conditions: in vivo
Outline: (§5)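 Male bile-duct- and jugular-cannulated Sprague-Dawley rats (~350 g, three per compound) given 35 mg/kg 14C-labelled compound orally (80 μCi/kg) in 3% EtOH-7% Tween 80-90% saline. Urine, feces and bile collected for 18 h, cages washed with methanol-water, animals autopsied; radioactivity per matrix by liquid scintillation counting as mean % of dose.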

[19] = system: Blood; assay: Drug level in bile duct cannulated Sprague-Dawley rat blood at 35 mg/kg, po after 18 hrs; type: ADME, organism-based; parameters: dose 35 mg/kg, route oral; conditions: in vivo
Outline: (§6)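 Male Sprague-Dawley rats (~350 g), jugular vein and bile duct cannulated, 1 week recovery; three per compound dosed by oral gavage with 35 mg/kg in 3% EtOH-7% Tween 80-90% normal saline plus 80 μCi/kg 14C tracer. Plasma and blood cells sampled over 18 h; radioactivity by liquid scintillation, reported as mean μg base equivalents/g.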

[20] = system: Rattus norvegicus; assay: Plasma concentration in bile duct cannulated Sprague-Dawley rat at 35 mg/kg, po after 18 hrs; conditions: in vivo
[21] = system: Blood; assay: Drug level in bile duct cannulated Sprague-Dawley rat blood at 35 mg/kg, po after 1 hr; type: ADME, organism-based; parameters: dose 35 mg/kg, route oral; conditions: in vivo; outline: as §6
[22] = Drug metabolism in bile duct cannulated Sprague-Dawley rat assessed as radioactive drug recovery in gastrointestinal tract at 35 mg/kg, po after 18 hrs; type: ADME, organism-based; parameters: dose 35 mg/kg, route oral; conditions: in vivo; outline: as §5
[23] = system: Rattus norvegicus; assay: Toxicity in bile duct cannulated Sprague-Dawley rat assessed as incidence of adverse events at 35 mg/kg, po after 18 hrs; type: organism-based; parameters: dose 35 mg/kg, route oral; conditions: in vivo
Outline: (§7)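 Male Sprague-Dawley rats, about 350 g, with jugular and bile-duct cannulae, allowed 1 week recovery; three per compound. Oral gavage 35 mg/kg in 3% EtOH-7% Tween 80-90% saline with 80 μCi/kg 14C tracer. Monitored 18 h. Plasma and blood-cell radioactivity measured by liquid scintillation counting and given as μg base equivalents/g.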

[24] = system: Rattus norvegicus; assay: Plasma concentration in bile duct cannulated Sprague-Dawley rat at 35 mg/kg, po after 3 hrs; type: ADME, organism-based; parameters: dose 35 mg/kg, route oral; conditions: in vivo; outline: as §7
[25] = Drug metabolism in bile duct cannulated Sprague-Dawley rat assessed as radioactive drug recovery in urine at 35 mg/kg, po after 18 hrs; type: ADME, organism-based; parameters: dose 35 mg/kg, route oral; conditions: in vivo; outline: as §5
[26] = system: Blood; assay: Drug level in bile duct cannulated Sprague-Dawley rat blood at 35 mg/kg, po after 2 hrs; type: ADME, organism-based; parameters: dose 35 mg/kg, route oral; conditions: in vivo; outline: as §6
[27] = system: Blood; assay: Drug level in bile duct cannulated Sprague-Dawley rat blood at 35 mg/kg, po after 3 hrs; type: ADME, organism-based; parameters: dose 35 mg/kg, route oral; conditions: in vivo; outline: as §6
[28] = Drug metabolism in bile duct cannulated Sprague-Dawley rat assessed as radioactive drug recovery in bile at 35 mg/kg, po after 18 hrs; type: ADME, organism-based; parameters: dose 35 mg/kg, route oral; conditions: in vivo; outline: as §5
[29] = system: Rattus norvegicus; assay: Drug metabolism in bile duct cannulated Sprague-Dawley rat assessed as radioactive drug recovery at 35 mg/kg, po after 18 hrs; type: ADME, organism-based; parameters: dose 35 mg/kg, route oral; conditions: in vivo; outline: as §5
[30] = system: Blood; assay: Drug level in bile duct cannulated Sprague-Dawley rat blood at 35 mg/kg, po after 6 hrs; type: ADME, organism-based; parameters: dose 35 mg/kg, route oral; conditions: in vivo; outline: as §6
[31] = system: Rattus norvegicus; assay: Plasma concentration in bile duct cannulated Sprague-Dawley rat at 35 mg/kg, po after 0.5 hrs; type: ADME, organism-based; parameters: dose 35 mg/kg, route oral; conditions: in vivo; outline: as §7
[32] = system: Rattus norvegicus; assay: Plasma concentration in bile duct cannulated Sprague-Dawley rat at 35 mg/kg, po after 1 hr; type: ADME, organism-based; parameters: dose 35 mg/kg, route oral; conditions: in vivo; outline: as §7
[33] = system: Blood; assay: Drug level in bile duct cannulated Sprague-Dawley rat blood at 35 mg/kg, po after 0.5 hrs; type: ADME, organism-based; parameters: dose 35 mg/kg, route oral; conditions: in vivo; outline: as §6
[34] = system: Rattus norvegicus; assay: Plasma concentration in bile duct cannulated Sprague-Dawley rat at 35 mg/kg, po after 2 hrs; type: ADME, organism-based; parameters: dose 35 mg/kg, route oral; conditions: in vivo; outline: as §7
[35] = system: Blood; assay: Drug level in bile duct cannulated Sprague-Dawley rat blood at 35 mg/kg, po after 4 hrs; type: ADME, organism-based; parameters: dose 35 mg/kg, route oral; conditions: in vivo; outline: as §6

Structure (SMILES): CC(C)COC(=O)N1CCC(CN(C2Cc3cc(C#N)ccc3N(Cc3cncn3C)C2)S(=O)(=O)c2ccccn2)CC1 (centres undefined)
- AUC [1]: 33.8 µM·h
- half-life [2]: 0.3 h
- IC50 [3]: 0.7 nM
- AUC [4]: 4.67 µM·h
- half-life [5]: 0.433 h
- Cmax [6]: 5.4 µM
- half-life [7]: 0.085 h
- half-life [8]: 1.03 h
- EC50 [9]: 62 nM
- EC50 [10]: 62 nM
- Cmax [11]: 8.4 µM
- EC50 [12]: 62 nM

Structure (SMILES): Cn1cncc1CN1CC(N(Cc2ccc(S(C)(=O)=O)cc2)S(=O)(=O)c2ccccn2)Cc2cc(C#N)ccc21 (centres undefined)
- Papp A→B [13]: 0.2 ×10⁻⁶ cm/s
- Activity [14]: Non-toxic
- Papp B→A [15]: 50.1 ×10⁻⁶ cm/s
- concentration [16]: 0.15 µM

Structure (SMILES): Cn1cnc(S(=O)(=O)N(CC(=O)NC(C)(C)C)C2Cc3cc(-c4ccccc4)ccc3N(Cc3cncn3C)C2)c1 (centres undefined)
- AUC [1]: 13.5 µM·h
- half-life [2]: 2.75 h
- AUC [4]: 15.7 µM·h
- half-life [5]: 1.47 h
- Activity [17]: Non-toxic
- Cmax [6]: 5 µM
- half-life [7]: 1.63 h
- half-life [8]: 1.77 h
- Cmax [11]: 4.1 µM

Structure (SMILES): Cn1cnc(S(=O)(=O)N(CCn2cccc2)C2Cc3cc(C#N)ccc3N(Cc3cncn3C)C2)c1 (centres undefined)
- Papp A→B [13]: 0.3 ×10⁻⁶ cm/s
- Activity [14]: Non-toxic
- Papp B→A [15]: 53 ×10⁻⁶ cm/s
- concentration [16]: 0.8 µM

Structure (SMILES): Cn1cnc(S(=O)(=O)N(Cc2ccccn2)C2Cc3cc(C#N)ccc3N(Cc3cncn3C)C2)c1 (centres undefined)
- Papp A→B [13]: 0.2 ×10⁻⁶ cm/s
- Activity [14]: Non-toxic
- Papp B→A [15]: 23.9 ×10⁻⁶ cm/s
- concentration [16]: 1 µM

Structure (SMILES): CC[C@]1(O)C[C@@H]2CN(CCc3c([nH]c4ccccc34)[C@@](C(=O)OC)(c3cc4c(cc3OC)N(C)[C@H]3[C@@](O)(C(=O)OC)[C@H](OC(C)=O)[C@]5(CC)C=CCN6CC[C@]43[C@@H]65)C2)C1 [VINBLASTINE]
- Papp A→B [13]: 0.1 ×10⁻⁶ cm/s
- Papp B→A [15]: 41.9 ×10⁻⁶ cm/s

Structure (SMILES): Cn1cncc1CN1CC(N(CCn2cccc2)S(=O)(=O)c2ccccn2)Cc2cc([14C]#N)ccc21 (centres undefined)
- Drug uptake [18]: 33.7%
- Drug uptake [19]: 0.243 ug base equiv/g
- Cp [20]: 0.351 ug base equiv/g
- Drug uptake [21]: 0.493 ug base equiv/g
- Drug uptake [22]: 40.3%
- Activity [23]: Non-toxic
- Cp [24]: 0.237 ug base equiv/g
- Drug uptake [25]: 1.6%
- Drug uptake [26]: 0.344 ug base equiv/g
- Drug uptake [27]: 0.221 ug base equiv/g
- Drug uptake [28]: 27.1%
- Drug uptake [29]: 104%
- Drug uptake [30]: 0.063 ug base equiv/g
- Cp [31]: 1.38 ug base equiv/g
- Cp [32]: 1.36 ug base equiv/g
- Drug uptake [33]: 0.566 ug base equiv/g
- Cp [34]: 0.723 ug base equiv/g
- Drug uptake [35]: 0.073 ug base equiv/g

Structure (SMILES): Cn1cncc1CN1CC(N(Cc2cccc(-n3cccc3)c2)S(=O)(=O)c2ccccn2)Cc2cc(C#N)ccc21 (centres undefined)
- Papp A→B [13]: 2.3 ×10⁻⁶ cm/s
- Activity [14]: Non-toxic
- Papp B→A [15]: 12.1 ×10⁻⁶ cm/s
- concentration [16]: 9.8 µM

Structure (SMILES): CNC(=C[N+](=O)[O-])NCCSCc1ccc(CN(C)C)o1 [RANITIDINE]
- Papp A→B [13]: 0.3 ×10⁻⁶ cm/s
- Papp B→A [15]: 5.6 ×10⁻⁶ cm/s

Source: ChEMBL document CHEMBL1138529, “Efficacy, pharmacokinetics, and metabolism of tetrahydroquinoline inhibitors of Plasmodium falciparum protein farnesyltransferase” (Antimicrob Agents Chemother, 2007)
